Where two headings read alike, the source gives them in different places.

Data set [1] relates to tubulin. The conditions noted are these: read-out: Inhibition of tubulin polymerization IC50; cell-free assay; ref [61]; cited from earlier work.
Data set [2] deals with tubulin. Description: Inhibition of tubulin assembly. Format: biochemical. The conditions noted are these: read-out: Inhibition of tubulin polymerization IC50; cell-free assay, tubulin purified from calf brain. An outline of the steps: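 Calf-brain tubulin; test compound mixtures held on ice 15 min, then GTP added from a 2.5 mM stock. Samples equilibrated at 0 °C for 8 min in the spectrophotometer, then read at 350 nm every 30 s for 3800 s. Temperature program: 0 °C for 100 s, 38 °C for 120 s, 31 °C until 2600 s, then 0 °C to the end.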

Data set [3] relates to SK-OV-3, NCI-H460 and DU-145 human cancer cell lines. The data set is described as follows: SRB cytotoxicity assay, three human cancer cell lines stated together. Format: cell-based. The procedure, abridged: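 Sulforhodamine B growth-inhibition assay (NCI standard method). Cells were grown in RPMI1640 with 5% fetal bovine serum and 1% gentamicin, then plated and incubated 24 h. Serial dilutions of test compound were added, with 48 h exposure. Cells were fixed with trichloroacetic acid, stained with SRB, and read by optical density. GI50 (concentration halving net protein increase) was calculated from OD data.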

`COc1ccc(/C=C\c2cc(OC)c(OC)c(OC)c2)cc1OP(=O)(O)O` [CA4P, combretastatin A-4P]: the IC50 with tubulin [1] was above 40 µM.
As for `COc1cc(C2=CCCCc3ccccc32)cc(OC)c1OC` [Compound 41, 5-(3,4,5-trimethoxyphenyl)-benzocyclohept-5-ene], in the data set with tubulin [2], the IC50 is above 40 µM.
As for `COc1cc(C2=CCCCc3c2ccc(OC)c3OP(=O)(O)O)cc(OC)c1OC` [Compound 44, Disodium 2-Methoxy-5-(3′,4′,5′-trimethoxyphenyl)-benzocyclohept-5-ene-1-phosphate], in the data set on tubulin [2], the IC50 was above 40 µM.
Same read-out and setting: under `COc1ccc(C2=CCCCc3c2ccc(OC)c3OC)cc1OC` [Compound 35, 1,2-Dimethoxy-5-(3,4-dimethoxyphenyl)-benzocyclohept-5-ene] stands above 40 µM.
Turning to `COc1ccc2c(c1O)CCCC=C2c1cc(OC)c(OC)c(OC)c1` [Compound 39, 1-Hydroxy-2-methoxy-5-(3′,4′,5′-trimethoxyphenyl)-benzocyclohept-5-ene], the GI50 in data set [3] (Homo sapiens, read-out: GI50 (cytotoxicity)) was below 0.0001 µM.
Consider `COc1cc2c(c(OC)c1O)CCCC=C2c1cc(OC)c(OC)c(OC)c1` [Compound 38, 1,3-Dimethoxy-2-hydroxy-5-(3′,4′,5′-trimethoxyphenyl)-benzocyclohept-5-ene], for which the IC50 in the data set on tubulin [2] is above 40 µM.
Regarding `COc1ccc2c(c1NC(=O)[C@@H](N)CO)CCCC=C2c1cc(OC)c(OC)c(OC)c1.Cl` [Compound 48, 1-(L-ser)amido-5-(3′,4′,5′-trimethoxyphenyl)-2-methoxy-benzocyclohept-5-ene hydrochloride], the “Cytotoxicity (in words)” value in data set [3] (three human cancer cell lines) is “inactive in terms of cytotoxicity”.
Turning to `COc1cc(C2=CCCCc3c2cc(OC)c(OC)c3O)cc(OC)c1OC` [Compound 43, 1-Hydroxy-2,3-dimethoxy-5-(3′,4′,5′-trimethoxyphenyl)-benzocyclohept-5-ene], the IC50 in the data set with tubulin [2] is above 40 µM.

Usually IC50 stands for the concentration at which inhibition is half-maximal. Broadly, the GI50 is the concentration at which growth is held to half of that of the control.

The record behind these values is PMC3968794 (Bioorganic & medicinal chemistry, 2013).
